Test results from ChEMBL document CHEMBL5247578, “Effective synthesis of benzimidazoles-imidazo[1,2-a]pyrazine conjugates: A comparative study of mono-and bis-benzimidazoles for antitumor activity” (Eur J Med Chem, 2019).

Tests used:
Format in all cases: functional
HOP-92 = test: Antiproliferative activity against human HOP-92 cells assessed as cell growth at 0.00001 M incubated for 48 hrs by SRB assay relative to control; conditions: read-out: Activity
How it was run: (§1)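 NCI-60 five-dose screen (10^-4 to 10^-8 M). Cells grown in RPMI 1640 with 5% FBS and 2 mM L-glutamine, plated at 5,000-40,000 cells/well and preincubated 24 h. Drug given from DMSO stock, then 48 h at 37 °C, 5% CO2. For adherent lines, cells fixed with cold TCA, SRB-stained and read at 515 nm. Percent growth taken against time-zero and untreated control.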

MDA-MB-231 [1] = test: Growth inhibition against human MDA-MB-231 cells assessed as total growth inhibitory concentration incubated for 48 hrs by sulforhodamine B assay
NCI-H460 [2] = test: Antiproliferative activity against human NCI-H460 cells assessed as cell growth at 0.00000001 M incubated for 48 hrs by SRB assay relative to control; conditions: dose 10 nM, read-out: Activity
M14 [3] = test: Growth inhibition against human M14 cells incubated for 48 hrs by sulforhodamine B assay
SN12C = test: Antiproliferative activity against human SN12C cells assessed as cell growth at 0.000001 M incubated for 48 hrs by SRB assay relative to control; conditions: read-out: Activity
HOP-62 [4] = test: Antiproliferative activity against human HOP-62 cells assessed as cell growth at 0.0000001 M incubated for 48 hrs by SRB assay relative to control; conditions: dose 100 nM, read-out: Activity; how it was run: as §1
SF-295 [5] = test: Antiproliferative activity against human SF-295 cells assessed as cell growth at 0.00000001 M incubated for 48 hrs by SRB assay relative to control; conditions: dose 10 nM, read-out: Activity
OVCAR-8 = test: Antiproliferative activity against human OVCAR-8 cells assessed as cell growth at 0.0001 M incubated for 48 hrs by SRB assay relative to control; conditions: read-out: Activity
NCI-H522 = test: Antiproliferative activity against human NCI-H522 cells assessed as cell growth at 0.0000001 M incubated for 48 hrs by SRB assay relative to control; conditions: dose 100 nM, read-out: Activity
LOX IMVI = test: Antiproliferative activity against human LOX IMVI cells assessed as cell growth at 0.00000001 M incubated for 48 hrs by SRB assay relative to control; conditions: dose 10 nM, read-out: Activity
NCI-H226 = test: Growth inhibition against human NCI-H226 cells incubated for 48 hrs by sulforhodamine B assay
T47D [6] = test: Antiproliferative activity against human T47D cells assessed as cell growth at 0.0000001 M incubated for 48 hrs by SRB assay relative to control; conditions: dose 100 nM, read-out: Activity
UACC-62 [7] = test: Antiproliferative activity against human UACC-62 cells assessed as cell growth at 0.0000001 M incubated for 48 hrs by SRB assay relative to control; conditions: dose 100 nM, read-out: Activity
A549 [8] = test: Growth inhibition against human A549 cells incubated for 48 hrs by sulforhodamine B assay
TK-10 = test: Growth inhibition against human TK-10 cells incubated for 48 hrs by sulforhodamine B assay
NCI-H460 [9] = test: Antiproliferative activity against human NCI-H460 cells assessed as cell growth inhibition by measuring lethal concentration incubated for 48 hrs by sulforhodamine B assay; conditions: read-out: LC50 (the source's name)
SK-MEL-2 = test: Antiproliferative activity against human SK-MEL-2 cells assessed as cell growth inhibition by measuring lethal concentration incubated for 48 hrs by sulforhodamine B assay; conditions: read-out: LC50 (the source's name)
SK-MEL-28 = test: Antiproliferative activity against human SK-MEL-28 cells assessed as cell growth inhibition by measuring lethal concentration incubated for 48 hrs by sulforhodamine B assay; conditions: read-out: LC50 (the source's name)
SK-MEL-5 = test: Antiproliferative activity against human SK-MEL-5 cells assessed as cell growth at 0.0000001 M incubated for 48 hrs by SRB assay relative to control; conditions: dose 100 nM, read-out: Activity
T47D [10] = test: Antiproliferative activity against human T47D cells assessed as cell growth at 0.0001 M incubated for 48 hrs by SRB assay relative to control; conditions: read-out: Activity
MDA-MB-231 [11] = test: Growth inhibition against human MDA-MB-231 cells incubated for 48 hrs by sulforhodamine B assay
SF-295 [12] = test: Antiproliferative activity against human SF-295 cells assessed as cell growth at 0.0001 M incubated for 48 hrs by SRB assay relative to control; conditions: read-out: Activity
UACC-62 [13] = test: Antiproliferative activity against human UACC-62 cells assessed as cell growth at 0.0001 M incubated for 48 hrs by SRB assay relative to control; conditions: read-out: Activity
SF-539 [14] = test: Antiproliferative activity against human SF-539 cells assessed as cell growth at 0.000001 M incubated for 48 hrs by SRB assay relative to control; conditions: read-out: Activity
HOP-62 [15] = test: Antiproliferative activity against human HOP-62 cells assessed as cell growth at 0.00001 M incubated for 48 hrs by SRB assay relative to control; conditions: read-out: Activity; how it was run: as §1
NCI-H460 [16] = test: Antiproliferative activity against human NCI-H460 cells assessed as cell growth at 0.00001 M incubated for 48 hrs by SRB assay relative to control; conditions: read-out: Activity
OVCAR-3 = test: Antiproliferative activity against human OVCAR-3 cells assessed as cell growth inhibition by measuring lethal concentration incubated for 48 hrs by sulforhodamine B assay; conditions: read-out: LC50 (the source's name)
DU-145 = test: Growth inhibition against human DU-145 cells incubated for 48 hrs by sulforhodamine B assay
RXF 393 = test: Antiproliferative activity against human RXF 393 cells assessed as cell growth at 0.0000001 M incubated for 48 hrs by SRB assay relative to control; conditions: dose 100 nM, read-out: Activity
SF-539 [17] = test: Growth inhibition against human SF-539 cells assessed as total growth inhibitory concentration incubated for 48 hrs by sulforhodamine B assay
KM12 = test: Antiproliferative activity against human KM12 cells assessed as cell growth at 0.0000001 M incubated for 48 hrs by SRB assay relative to control; conditions: dose 100 nM, read-out: Activity
M14 [18] = test: Antiproliferative activity against human M14 cells assessed as cell growth at 0.000001 M incubated for 48 hrs by SRB assay relative to control; conditions: read-out: Activity
HCT-116 = test: Antiproliferative activity against human HCT-116 cells assessed as cell growth at 0.000001 M incubated for 48 hrs by SRB assay relative to control; conditions: read-out: Activity; how it was run: as §1
RPMI-8226 = test: Antiproliferative activity against human RPMI-8226 cells assessed as cell growth inhibition by measuring lethal concentration incubated for 48 hrs by sulforhodamine B assay; conditions: read-out: LC50 (the source's name)
A549 [19] = test: Antiproliferative activity against human A549 cells assessed as cell growth at 0.000001 M incubated for 48 hrs by SRB assay relative to control; conditions: read-out: Activity
How it was run: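 NCI-60 five-dose screen over 10^-4–10^-8 M (10-fold dilutions). Cells grown in RPMI 1640 with 5% FBS and 2 mM L-glutamine, seeded at 5,000–40,000 cells/well and preincubated 24 h. Drug from DMSO stock, 48 h at 37 °C, 5% CO2. Adherent cells TCA-fixed and stained with 0.4% SRB; A515 read. Percent growth = (Ti−Tz)/(C−Tz)×100, or (Ti−Tz)/Tz×100 when Ti<Tz.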

HL-60 = test: Growth inhibition against human HL-60 cells incubated for 48 hrs by sulforhodamine B assay

| SMILES | growth at 10 µM (HOP-92) [%] | TGI (MDA-MB-231 [1]) [nM] | growth at 0.01 µM (NCI-H460 [2]) [%] | GI50 (M14 [3]) [nM] | growth at 1 µM (SN12C) [%] | growth at 0.1 µM (HOP-62 [4]) [%] | growth at 0.01 µM (SF-295 [5]) [%] | growth at 100 µM (OVCAR-8) [%] | growth at 0.1 µM (NCI-H522) [%] | growth at 0.01 µM (LOX IMVI) [%] | GI50 (NCI-H226) [nM] | growth at 0.1 µM (T47D [6]) [%] | growth at 0.1 µM (UACC-62 [7]) [%] | GI50 (A549 [8]) [nM] | GI50 (TK-10) [nM] | CC50 (NCI-H460 [9]) [nM] | CC50 (SK-MEL-2) [nM] | CC50 (SK-MEL-28) [nM] | growth at 0.1 µM (SK-MEL-5) [%] | growth at 100 µM (T47D [10]) [%] | other results |
| --- | --- | --- | --- | --- | --- | --- | --- | --- | --- | --- | --- | --- | --- | --- | --- | --- | --- | --- | --- | --- | --- |
| COc1ccc(-c2cn3ccnc3c(-c3ccc4ncn(C5CCCCC5)c4c3)n2)cc1 | 2 | > 100000 | 104 | 612 | 66 | 93 | 87 | 8 | 87 | 95 | 2970 | 86 | 90 | 1830 | 2990 | > 100000 | > 100000 | > 100000 | 100 | -21 | GI50 (MDA-MB-231 [11]): 2830 nM; growth at 100 µM (SF-295 [12]): 2%; growth at 100 µM (UACC-62 [13]): 8%; growth at 1 µM (SF-539 [14]): 35%; growth at 10 µM (HOP-62 [15]): -1%; growth at 10 µM (NCI-H460 [16]): 4%; CC50 (OVCAR-3): > 100000 nM; GI50 (DU-145): 1070 nM; growth at 0.1 µM (RXF 393): 104%; TGI (SF-539 [17]): 2490 nM; growth at 0.1 µM (KM12): 99%; growth at 1 µM (M14 [18]): 38%; growth at 1 µM (HCT-116): 23%; CC50 (RPMI-8226): > 100000 nM; growth at 1 µM (A549 [19]): 63%; GI50 (HL-60): 1060 nM |
| c1ccc(Cn2cnc3ccc(-c4nc(-c5ccc6c(c5)ncn6C5CCCCC5)cn5ccnc45)cc32)cc1 | -90 | 3690 | 103 | 1450 | 95 | 86 | 91 | -2 | 90 | 98 | 2930 | 95 | 90 | 2330 | 3520 | > 100000 | > 100000 | > 100000 | 106 | 9 | GI50 (MDA-MB-231 [11]): 1680 nM; growth at 100 µM (SF-295 [12]): -38%; growth at 100 µM (UACC-62 [13]): 9%; growth at 1 µM (SF-539 [14]): 53%; growth at 10 µM (HOP-62 [15]): -15%; growth at 10 µM (NCI-H460 [16]): -32%; CC50 (OVCAR-3): > 100000 nM; GI50 (DU-145): 3040 nM; growth at 0.1 µM (RXF 393): 105%; TGI (SF-539 [17]): 2600 nM; growth at 0.1 µM (KM12): 98%; growth at 1 µM (M14 [18]): 65%; growth at 1 µM (HCT-116): 54%; CC50 (RPMI-8226): > 100000 nM; growth at 1 µM (A549 [19]): 106%; GI50 (HL-60): 2880 nM |
